In ChEMBL document CHEMBL3997766, “Synthesis and pre-clinical studies of new amino-acid ester thiazolide prodrugs” (Eur J Med Chem, 2017):

How the values were obtained:
[1] = tested on: Rattus norvegicus; test: Elimination half life in Sprague-Dawley rat assessed as Tizoxanide level at 28 mg/kg, po; assay type: ADME, organism-based; details: in vivo
[2] = tested on: Rattus norvegicus; test: Tmax in Sprague-Dawley rat assessed as Tizoxanide in plasma at 6.3 mg/kg, iv administered as single dose; assay type: ADME, organism-based; details: in vivo
In short: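 Rats in groups of three got a single oral dose (30 mg/kg) or a single intravenous injection (6 mg/kg). Serial blood samples were taken at 5, 10, 15 and 30 min and at 1, 2, 4, 8, 23 and 24 h post-dose for plasma drug and glucuronide levels. Bioavailability came from oral versus intravenous AUC after dose correction to 30 mg/kg.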

[3] = tested on: Rattus norvegicus; test: Toxicity in Sprague-Dawley rat assessed as hemorrhage in stomach at 75 mg/kg administered as oral gavage qd for 28 consecutive days followed by 2 weeks recovery period by microscopic method; assay type: organism-based; details: in vivo, 336 h
In short: (§1)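 Sub-acute study in Sprague-Dawley rats dosed orally with a suspension at 10, 30 and 75 mg/kg once daily for 28 consecutive days. Four groups of up to 30 rats each (15M/15F).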

[4] = tested on: Plasma; test: Drug metabolism in Sprague-Dawley rat assessed as Tizoxanide in plasma at 28 mg/kg, po measured at 0.083 hrs post dose; assay type: ADME, organism-based; details: in vivo
[5] = tested on: Canis familiaris; test: Cardiotoxicity in Beagle dog up to 25 mg/kg, po administered as gelatin capsule once daily for 28 days measured 1 hr post last dose on one of last 3 days of dosing; assay type: toxicity, organism-based, Canis lupus familiaris; details: in vivo
In short: (§2)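 Beagle dogs received the drug orally in a single gelatin capsule at 5, 15 or 25 mg/kg once daily for 28 consecutive days in a sub-acute toxicity study assessing systemic exposure.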

[6] = tested on: Rattus norvegicus; test: Toxicity in Sprague-Dawley rat assessed as hemorrhage in duodenum at 75 mg/kg administered as oral gavage qd for 28 consecutive days measured on day 29 by microscopic method; assay type: organism-based; details: in vivo; in short: as §1
[7] = tested on: Rattus norvegicus; test: Neurotoxicity in Sprague-Dawley rat assessed as decrease in pain response at 1000 mg/kg administered as single dose via oral gavage after 4 to 24 hrs; assay type: toxicity, organism-based; details: in vivo
In short: (§3)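 Three groups of 10 rats (5M/5F) received a single dose by oral gavage of 100, 300 or 1000 mg/kg, and an untreated group served as control. Clinical signs of CNS effects were recorded at 4 and 24 h after treatment.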

[8] = tested on: Rattus norvegicus; test: AUC (0 to t) in Sprague-Dawley rat assessed as tizoxanide-glucuronide level in plasma at 30 mg/kg, po administered as single dose; assay type: ADME, organism-based; details: in vivo
In short: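 Plasma tizoxanide and tizoxanide glucuronide were measured and PK parameters derived. AUCs were dose-corrected to 30 mg/kg for bioavailability.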

[9] = tested on: Rattus norvegicus; test: Toxicity in Sprague-Dawley rat assessed as effect on respiratory rate by measuring minute volume dose at 100 to 300 mg/kg administered as single dose via oral gavage; assay type: organism-based; details: in vivo
In short: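 Respiratory safety study: conscious rats, 3 groups of 6 (3M/3F), given single oral-gavage doses of 100, 300 or 1000 mg/kg, with an untreated control group. Respiratory rate (breaths per minute), tidal volume and minute volume were recorded, and mortality was noted.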

[10] = tested on: Rattus norvegicus; test: Toxicity in Sprague-Dawley rat assessed as increase in total bilirubin level at 30 to 75 mg/kg administered as oral gavage qd for 28 consecutive days followed by 2 weeks recovery period measured on day 43; assay type: organism-based; details: in vivo, 336 h; in short: as §1
[11] = tested on: Rattus norvegicus; test: Cmax in Sprague-Dawley rat assessed as Tizoxanide level in plasma at 6 mg/kg, iv administered as single dose; assay type: ADME, organism-based; parameters: dose 6 mg/kg, route intravenous; details: in vivo
In short: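 Rats in groups of three received one compound as a single oral dose (30 mg/kg) or a single intravenous injection (6 mg/kg), with four compounds studied separately. Serial blood samples were drawn at 5, 10, 15 and 30 min and at 1, 2, 4, 8, 23 and 24 h post-dose. Plasma parent drug and metabolites were quantified and PK parameters were derived.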

[12] = tested on: Rattus norvegicus; test: Toxicity in Sprague-Dawley rat assessed as decrease in serum alanine transferase level at 75 mg/kg administered as oral gavage qd for 28 consecutive days followed by 2 weeks recovery period measured on day 43; assay type: organism-based; details: in vivo, 336 h; in short: as §1
[13] = tested on: Rattus norvegicus; test: Toxicity in Sprague-Dawley rat assessed as epithelial hyperplasia in stomach at 30 to 75 mg/kg administered as oral gavage qd for 28 consecutive days measured on day 29 by microscopic method; assay type: organism-based; details: in vivo
In short: (§4)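 Sub-acute study in Sprague-Dawley rats: 10, 30 or 75 mg/kg given orally once a day for 28 consecutive days as a yellow suspension. There were 4 groups of up to 30 rats each (15M/15F), including a control. Body weight, clinical observations and terminal findings were assessed.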

[14] = tested on: Canis familiaris; test: Toxicity in Beagle dog assessed as body weight gain up to 25 mg/kg, po administered as gelatin capsule once daily for 28 days measured on day 29; assay type: organism-based, Canis lupus familiaris; details: in vivo, 672 h
In short: (§5)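 Sub-acute study in Beagle dogs dosed orally by gelatin capsule at 5, 15 and 25 mg/kg once a day for 28 consecutive days.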

[15] = tested on: Rattus norvegicus; test: Neurotoxicity in Sprague-Dawley rat assessed as decreased abdominal tone at 1000 mg/kg administered via oral gavage as single dose after 4 to 24 hrs; assay type: toxicity, organism-based; details: in vivo; in short: as §3
[16] = tested on: Rattus norvegicus; test: Neurotoxicity in Sprague-Dawley rat assessed as decreased activity at 1000 mg/kg administered via oral gavage as single dose after 4 to 24 hrs; assay type: toxicity, organism-based; details: in vivo; in short: as §3
[17] = tested on: Rattus norvegicus; test: Toxicity in Sprague-Dawley rat assessed as mucosal hyperplasia in duodenum at 75 mg/kg administered as oral gavage qd for 28 consecutive days measured on day 29 by microscopic method; assay type: organism-based; details: in vivo
In short: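 Sub-acute oral toxicity study in Sprague-Dawley rats. The drug was given once daily for 28 consecutive days at 10, 30 or 75 mg/kg, formulated as a suspension. There were 4 groups of up to 30 rats each (15 male, 15 female). The study evaluated systemic exposure to the drug.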

[18] = tested on: Rattus norvegicus; test: Toxicity in Sprague-Dawley rat assessed as mortality at 100 to 1000 mg/kg administered as single dose via oral gavage; assay type: organism-based; details: in vivo
In short: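 CNS safety study in rats: single oral-gavage doses of 100, 300 or 1000 mg/kg to 3 groups of 10 (5M/5F), with an untreated control group. Clinical signs (activity, abdominal tone, breathing, tremors, pain response) were recorded at 4 and 24 h after dosing, and mortality was noted.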

[19] = tested on: Canis familiaris; test: Toxicity in Beagle dog assessed as effect on coagulation up to 25 mg/kg, po administered as gelatin capsule once daily for 28 days measured on day 29; assay type: organism-based, Canis lupus familiaris; details: in vivo, 672 h; in short: as §5
[20] = tested on: Canis familiaris; test: Drug metabolism in Beagle dog assessed as tizoxanide level in plasma administered orally as gelatin capsule once daily for 28 days measured on day 1 and 29; assay type: ADME, Canis lupus familiaris; details: po, 672 h; in short: as §2
[21] = tested on: Rattus norvegicus; test: Toxicity in Sprague-Dawley rat assessed as effect on food consumption at 10 to 75 mg/kg administered as oral gavage qd for 28 consecutive days measured once per week during compound dosing; assay type: organism-based; details: in vivo; in short: as §4
[22] = tested on: Rattus norvegicus; test: Toxicity in Sprague-Dawley rat assessed as eosinophilic cytoplasmic bodies in leukocytes of duodenum at 75 mg/kg administered as oral gavage qd for 28 consecutive days measured on day 29 by microscopic method; assay type: organism-based; details: in vivo; in short: as §1
[23] = tested on: Rattus norvegicus; test: Toxicity in Sprague-Dawley rat assessed as early death at 10 to 75 mg/kg administered as oral gavage qd for 28 consecutive days measured up to day 43; assay type: organism-based; details: in vivo; in short: as §4
[24] = tested on: Rattus norvegicus; test: Toxicity in Sprague-Dawley rat assessed as decrease in urine specific gravity at 30 to 75 mg/kg administered as oral gavage qd for 28 consecutive days followed by 2 weeks recovery period measured on day 43; assay type: organism-based; details: in vivo, 336 h; in short: as §1
[25] = tested on: Canis familiaris; test: Toxicity in Beagle dog assessed as decrease in cholesterol level at 25 mg/kg, po administered as gelatin capsule once daily for 28 days followed by two weeks of recovery period; assay type: organism-based, Canis lupus familiaris; details: in vivo, 672 h; in short: as §5

SMILES: CC(C)(C)[C@H](N)C(=O)Oc1ccccc1C(=O)Nc1ncc([N+](=O)[O-])s1.Cl
- beta t1/2 [1]: 33 min
- Tmax [2]: 5 min
- Activity [3]: Non-Toxic
- Drug metabolism [4]: Metabolite_Detected
- Activity [5]: Non-Toxic
- Activity [6]: Toxic
- Activity [7]: Toxic
- AUCt [8]: 23600 ng·h/mL
- Activity [9]: Non-Toxic
- Activity [10]: Toxic
- Cmax [11]: 12800 ng/mL
- Activity [12]: Toxic
- Activity [13]: Toxic
- Activity [14]: Non-Toxic
- Activity [15]: Toxic
- Activity [16]: Toxic
- Activity [17]: Toxic
- Activity [18]: Non-Toxic
- Activity [19]: Non-Toxic
- Drug metabolism [20]: Dose-dependent effect
- Activity [21]: Non-Toxic
- Activity [22]: Toxic
- Activity [23]: Non-Toxic
- Activity [24]: Toxic
- Activity [25]: Non-Toxic
